Assay results: publication PMC11797553 (Science Advances, 2025)
Ends that are not written are not given here.

Legend:
[1] = test system: rat erythrocytes; assay: Hemolysis assay; type: cell-based, Sprague-Dawley rats; details: for concentration inducing hemolysis relative to MICs: hemolytic concentration / MIC
Procedure, shortened: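 Sprague-Dawley rat blood was drawn from the abdominal aorta into heparin. RBCs were centrifuged, washed and made up as a 10% suspension in saline. Peptides, twofold-diluted in saline, were incubated with the RBCs at 37°C for 1 h, then spun 10 min, and supernatant A540 was read. Controls were saline (0%) and 1% Triton X-100 (100%). Hemolysis % = (Am − An)/(Ap − An) × 100.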

[2] = test system: mammalian cells; assay: Cytotoxicity assay; type: cell-based, human; details: for concentration inducing cytotoxicity relative to MICs: cytotoxic concentration / MIC; for cytotoxicity: in words, MTT, HaCaTs and HUVECs, 24 h
Procedure, shortened: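 HUVECs and HaCaTs in log phase were trypsinised, adjusted to 5 × 10^4 cells/ml, seeded and left to adhere overnight. Cells were exposed to a range of peptide concentrations (peptides in sterile water) for 24 h at 37°C, 5% CO2, with untreated wells as controls. MTT (5 mg/ml stock) was added for 4 h, the supernatant was removed, formazan was dissolved in DMSO, and A490 was read.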

[3] = test system: A. baumannii GD003; assay: Drug resistance development, serial passage; type: cell-based, Acinetobacter baumannii; details: A. baumannii GD003, serial passage at sub-MIC for 30 days, 96-well plates
Procedure, shortened: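 A. baumannii GD003 was activated in liquid culture and grown 12 h. It was diluted to 5 × 10^5 cells/ml in MHB and tested by broth microdilution in 96-well plates (37°C, 24 h; MIC = lowest concentration with no visible growth). Cells from the half-MIC well were carried into the next round and the MIC was re-measured, repeating over 30 days.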

[4] = test system: A. baumannii; assay: Murine lung infection; type: in vivo, BALB/c mice; details: 40 mg/kg intravenously for three consecutive days
[5] = test system: six strains of pathogenic fungi and five strains of pathogenic bacteria; assay: MIC determination, whole panel of fungi and bacteria; type: cell-based; details: in words

Row | Sequence | concentration inducing hemolysis relative to MICs [1] | concentration inducing cytotoxicity relative to MICs [2] | cytotoxicity [2] | MIC after 30 passages of induced resistance [3] | H&E staining of off-target tissues (heart, liver, kidney) [4] | antimicrobial activity [5] | concentration with hemolytic activity ([1]; 10% rat RBC, 37°C, 1 h) | hemolytic activity ([1]; in words, 10% rat RBC, 37°C, 1 h (Fig. 3A))
1 | WLGSKIKAAKMKVGMWGAVGLRHN [AMP-24] | at least 32 fold | at least 32 fold | low cytotoxicity | 12.5 µM | no obvious immune cell infiltrations were observed |  |  | 
2 | VTFVRLAGVASAVKTKAG [peptide 26] |  |  |  |  |  | lacks antimicrobial activity |  | 
3 | WFHFFQRGSYNGI [AMP-29] | 4 fold | > 32 fold | low cytotoxicity |  |  |  | 50 µM | 
4 | GIWDMIRKVRTVIRKAKQIKTFINGKGVQ [AMP-11] |  |  | moderate cytotoxicity |  |  |  |  | potent hemolytic activity
